According to ChEMBL document CHEMBL3745692, “Novel iodoacetamido benzoheterocyclic derivatives with potent antileukemic activity are inhibitors of STAT5 phosphorylation” (Eur J Med Chem, 2016):

Key:
[1] = target: T1, Signal transducer and activator of transcription 5A (Homo sapiens) (UniProt P42229); experiment: Inhibition of STAT5 phosphorylation in human K562 cells at 3 uM after 24 hrs by flow cytometry (reference value: 315.56); assay type: cell-based
T1 sequence (whole entry): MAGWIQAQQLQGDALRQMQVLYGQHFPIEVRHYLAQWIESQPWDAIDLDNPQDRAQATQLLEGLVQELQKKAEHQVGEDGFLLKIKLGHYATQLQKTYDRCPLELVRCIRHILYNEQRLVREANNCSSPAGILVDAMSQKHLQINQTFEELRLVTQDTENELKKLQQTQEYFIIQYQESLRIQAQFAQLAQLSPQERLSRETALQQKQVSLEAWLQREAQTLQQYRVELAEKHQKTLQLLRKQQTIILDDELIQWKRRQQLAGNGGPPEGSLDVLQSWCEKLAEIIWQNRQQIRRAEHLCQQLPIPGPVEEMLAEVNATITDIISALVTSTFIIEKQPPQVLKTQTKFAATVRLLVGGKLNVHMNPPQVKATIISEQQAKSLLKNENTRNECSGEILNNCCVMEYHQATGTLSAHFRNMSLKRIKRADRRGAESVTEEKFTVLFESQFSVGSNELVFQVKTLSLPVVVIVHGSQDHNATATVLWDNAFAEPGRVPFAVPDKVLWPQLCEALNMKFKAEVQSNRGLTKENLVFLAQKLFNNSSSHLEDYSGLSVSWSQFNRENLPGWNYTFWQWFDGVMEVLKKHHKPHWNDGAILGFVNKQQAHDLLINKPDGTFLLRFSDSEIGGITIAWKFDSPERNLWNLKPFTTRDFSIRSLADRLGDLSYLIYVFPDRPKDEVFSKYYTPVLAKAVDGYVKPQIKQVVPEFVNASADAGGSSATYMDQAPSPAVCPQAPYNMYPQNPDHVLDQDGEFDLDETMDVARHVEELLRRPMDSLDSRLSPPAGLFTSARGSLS
Summary of the method: (§1)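 After 24 h exposure, about 1×10^6 K562 cells were PBS-washed and fixed/permeabilised for 20 min at 4 °C. They were then stained for 30 min at 4 °C with PE-conjugated anti-pSTAT5 monoclonal antibody, with an isotype antibody as control. Median fluorescence was read by flow cytometry and compared with untreated cells stained for pSTAT5.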

K562 [2] = experiment: Antiproliferative activity against human K562 cells after 48 hrs by trypan blue dye exclusion assay; assay type: functional, cell-based; conditions: K562, 48 h
K562 [3] = experiment: Induction of apoptosis in human K562 cells after 48 hrs by annexinV and propidium iodide staining based flow cytometry; assay type: functional, cell-based; conditions: K562, 48 h
Summary of the method: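 After 48 h drug exposure, 1×10^6 cells were washed in PBS and spun at 200×g for 5 min. They were stained with FITC-annexin V plus propidium iodide for 15 min at 20 °C and annexin V-positive cells counted by flow cytometry. Apoptosis was also scored morphologically with acridine orange/ethidium bromide, counting at least 300 cells. AC50 is the concentration inducing apoptosis in 50% of cells; mean ± SE from two to three experiments.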

K562 [4] = experiment: Cell cycle arrest in human K562 cells assessed as accumulation at G1 phase at 3 uM for 24 hrs by propidium iodide staining based flow cytometry (reference value: 39.27%); assay type: functional
Summary of the method: (§2)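 K562 cells in RPMI 1640 with 10% FCS, penicillin/streptomycin and L-glutamine, 5% CO2, 37 °C; exposed 24 h. Cells washed in ice-cold PBS, resuspended at 1×10^6/mL in hypotonic solution of propidium iodide 50 µg/mL in 0.1% sodium citrate plus 0.03% nonidet P-40 for 30 min. DNA content read as single-parameter flow cytometry histograms; phase distribution modelled.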

K562 [5] = experiment: Cell cycle arrest in human K562 cells assessed as accumulation at S-phase at 3 uM for 24 hrs by propidium iodide staining based flow cytometry (reference value: 47.84%); assay type: functional; summary of the method: as §2
K562 [6] = experiment: Cell cycle arrest in human K562 cells assessed as accumulation at G2M-phase at 3 uM for 24 hrs by propidium iodide staining based flow cytometry (reference value: 12.89%); assay type: functional; summary of the method: as §2
[7] = target: T1, Signal transducer and activator of transcription 5A (Homo sapiens); experiment: Inhibition of STAT5 phosphorylation in human K562 cells at 2 uM after 24 hrs by flow cytometry (reference value: 315.56); assay type: cell-based; summary of the method: as §1
K562 [8] = experiment: Cell cycle arrest in human K562 cells assessed as accumulation at G1 phase at 2 uM for 24 hrs by propidium iodide staining based flow cytometry (reference value: 39.27%); assay type: functional
Summary of the method: (§3)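 K562 cells were exposed to compound for 24 h. They were then washed in ice-cold PBS and resuspended at 1×10^6/mL in a hypotonic solution of propidium iodide 50 µg/mL in 0.1% sodium citrate with 0.03% NP-40. After 30 min, DNA content was read by flow cytometry as single-parameter histograms and cell cycle phase distribution (%) was modelled.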

K562 [9] = experiment: Cell cycle arrest in human K562 cells assessed as accumulation at S-phase at 2 uM for 24 hrs by propidium iodide staining based flow cytometry (reference value: 47.84%); assay type: functional; summary of the method: as §3
K562 [10] = experiment: Cell cycle arrest in human K562 cells assessed as accumulation at G2M-phase at 2 uM for 24 hrs by propidium iodide staining based flow cytometry (reference value: 12.89%); assay type: functional; summary of the method: as §3
[11] = target: T1, Signal transducer and activator of transcription 5A (Homo sapiens); experiment: Inhibition of STAT5 phosphorylation in human K562 cells at 0.75 uM after 24 hrs by flow cytometry (reference value: 315.56); assay type: cell-based; summary of the method: as §1
K562 [12] = experiment: Cell cycle arrest in human K562 cells assessed as accumulation at G1 phase at 0.75 uM for 24 hrs by propidium iodide staining based flow cytometry (reference value: 39.27%); assay type: functional; summary of the method: as §3
K562 [13] = experiment: Cell cycle arrest in human K562 cells assessed as accumulation at S-phase at 0.75 uM for 24 hrs by propidium iodide staining based flow cytometry (reference value: 47.84%); assay type: functional; summary of the method: as §3
K562 [14] = experiment: Cell cycle arrest in human K562 cells assessed as accumulation at G2M-phase at 0.75 uM for 24 hrs by propidium iodide staining based flow cytometry (reference value: 12.89%); assay type: functional; summary of the method: as §3
[15] = target: T1, Signal transducer and activator of transcription 5A (Homo sapiens); experiment: Inhibition of STAT5 phosphorylation in human K562 cells at 2 uM after 24 hrs by flow cytometry relative to control; assay type: cell-based
Summary of the method: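 K562 cells were exposed for 24 h. About 1×10^6 cells were fixed and permeabilized for 20 min at 4 °C, then stained for 30 min at 4 °C with PE-conjugated anti-pSTAT5 monoclonal antibody; an isotype IgG1 antibody served as the background control. Median fluorescence was read by flow cytometry and compared with untreated cells stained for pSTAT5.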

Structure (SMILES): COc1cc(C(=O)c2sc3cc(C)ccc3c2NC(=O)CI)cc(OC)c1OC
- Flu intensity [1]: 200
- IC50 (K562 [2]): 1 µM
- AC50 (K562 [3]): 4.7 µM
- Activity (K562 [4]): 41.47%
- Activity (K562 [5]): 27.66%
- Activity (K562 [6]): 30.87%

Structure (SMILES): Cc1ccc(NC(=O)c2ccc(CN3CCN(C)CC3)cc2)cc1Nc1nccc(-c2cccnc2)n1 [IMATINIB]
- AC50 (K562 [3]): 0.68 µM

Structure (SMILES): COc1cc(C(=O)c2cc3cc(NC(=O)CI)ccc3s2)cc(OC)c1OC
- Flu intensity [7]: 279
- IC50 (K562 [2]): 0.8 µM
- AC50 (K562 [3]): 4.2 µM
- Activity (K562 [8]): 32.96%
- Activity (K562 [9]): 54.92%
- Activity (K562 [10]): 12.12%

Structure (SMILES): COc1cc(C(=O)c2cc3cc(NC(=O)CI)cc(OC)c3o2)cc(OC)c1OC
- Flu intensity [11]: 316
- IC50 (K562 [2]): 0.4 µM
- AC50 (K562 [3]): 2.2 µM
- Activity (K562 [12]): 34.66%
- Activity (K562 [13]): 57.32%
- Activity (K562 [14]): 8.02%

Structure (SMILES): COc1cc(C(=O)c2cc3cc(NC(=O)CI)cc(OC)c3s2)cc(OC)c1OC
- Flu intensity [7]: 201
- IC50 (K562 [2]): 0.78 µM
- AC50 (K562 [3]): 3.7 µM
- Activity (K562 [8]): 19.94%
- Activity (K562 [9]): 33.7%
- Activity (K562 [10]): 45.36%

Structure (SMILES): COc1cc(C(=O)c2cc3cccc(NC(=O)CI)c3o2)cc(OC)c1OC
- IC50 (K562 [2]): > 50 µM
- AC50 (K562 [3]): > 50 µM

Structure (SMILES): COc1ccc(C(=O)c2oc3ccccc3c2NC(=O)CI)cc1
- IC50 (K562 [2]): 2.9 µM
- AC50 (K562 [3]): 6.8 µM

Structure (SMILES): COc1cc(C(=O)c2c(NC(=O)CI)c3ccccc3n2C)cc(OC)c1OC
- IC50 (K562 [2]): 4.3 µM
- AC50 (K562 [3]): 8.2 µM

Structure (SMILES): COc1cc2oc(C(=O)c3cc(OC)c(OC)c(OC)c3)cc2cc1NC(=O)CI
- Flu intensity [7]: 225
- inhibition [15]: 29%
- IC50 (K562 [2]): 0.4 µM
- AC50 (K562 [3]): 2 µM
- Activity (K562 [8]): 43.33%
- Activity (K562 [9]): 52.26%
- Activity (K562 [10]): 4.41%

Structure (SMILES): COc1ccc(C(=O)c2oc3ccccc3c2NC(=O)CI)cc1OC
- IC50 (K562 [2]): 22 µM
- AC50 (K562 [3]): 48 µM

Structure (SMILES): COc1ccc2oc(C(=O)c3cc(OC)c(OC)c(OC)c3)c(NC(=O)CI)c2c1
- IC50 (K562 [2]): 3.2 µM
- AC50 (K562 [3]): 7.8 µM
